Source: PubChem
Sampled rows, rich in hits. Any-hit rate of the full collection: about 2.9%.
IMP-1 inh = blocks Pseudomonas aeruginosa IMP-1 metallo-beta-lactamase; purified IMP-1, nitrocefin hydrolysis, epi-absorbance fluorescence; inhibition, % at 5.6 µM; actives 0.45% (n = 290,000);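 active = inhibition above the mean plus 3 SD of all compounds in the same screening run, cut at about 4.5% in these data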;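 note: 0% = IMP-1 with DMSO and 100% = DMSO wells lacking enzyme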
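system = purified recombinant IMP-1 beta-lactamase | amount = 0.2 nM IMP-1, as dispensed | medium = HEPES buffer pH 7.1 with ZnSO4 and Brij 35 | times = 25 °C, 15 min preincubation, 25 min reaction | detection = plate fluorescence quenching by hydrolysis product, ex 480/em 530 nm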
VIM-2 inh = inhibitors of Pseudomonas aeruginosa VIM-2 metallo-beta-lactamase. inhibition, % at 5.6 µM. purified VIM-2, nitrocefin hydrolysis, epi-absorbance fluorescence. AID 1527. actives 0.89% (n = 290,000);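 active = inhibition above the mean of all tested compounds plus 3 SD, cutoff set per screening run, cut at about 7.5% in these data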;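 note: red hydrolysis product quenches plate fluorescence so inhibitors raise well fluorescence; 0% = enzyme with DMSO and 100% = DMSO without enzyme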
PolyA inhibitor = yeast polyadenylation inhibition | S. cerevisiae SKY197-pL101 polyadenylation reporter, beta-gal luminescence; efflux-impaired pdr1/pdr3 knockout yeast; score 100 = 6 SD above DMSO | actives 0.02% (n = 300,000) | activity score, % at 12 µM;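 active = lowest replicate activity score at least 50, where 100 means six control SD above control mean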;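 note: yeast exposed to compound for 9 h at 30 °C; higher score means more reporter readthrough which indicates perturbed polyadenylation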
NLRP3 yeast inh = NALP3 inhibition in yeast | Yeast reconstituted NLRP3/ASC/caspase-1, beta-gal luminescence, 24 h | inhibition, % at 10 µM | actives 0.39% (n = 330,000) | AID 2825;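 active = inhibition of 50% or more; inactive = inhibition below 50%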;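 note: plate controls were induced DMSO wells for no effect and uninduced yeast grown without galactose for full effect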
Mot1-301 SUMO = inhibitors of SUMOylation pathway: yeast Mot1-301 growth rescue; actives 1% (n = 320,000); growth rescue, % at 18.8 µM; S. cerevisiae Mot1-301 growth rescue, ATP luminescence, 38.5C; percent above DMSO median, 100 means doubled; AID 2716;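 active = every valid replicate shows activation above 250% relative to neutral control wells; inactive = the rest, any valid replicate at or below 250%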;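 note: OY570 slx delta 5 strain wells were the positive control but not used for scaling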
NALP1 inh = NALP1 inhibition; S. cerevisiae NALP1/ASC/caspase-1 growth, X-gal OD620, 72 h; inhibition, % at 10 µM; actives 0.61% (n = 280,000); in the data active = inhibition mostly above about 24%, no sharp cut-off; inactive = mostly below about 32%
* marks the source's active call; other numbers are inactive results; nt = no result given.

SMILES	IMP-1 inh	VIM-2 inh	PolyA inhibitor	NLRP3 yeast inh	Mot1-301 SUMO	NALP1 inh
C#CCCCCCCC#CCN(C)C	-3	-1	4	5	1	52
CCOc1c(Cl)cc(CNc2ccc(S(N)(=O)=O)cc2)cc1OC	-1	0	14	-1	nt	28
Cc1cc(C)cc(Nc2nc3c([nH]2)c(=O)n(C)c(=O)n3C)c1	-4	-2	14	5	5	32*
COC(=O)c1c(NC(=O)c2ccnn2C)sc(C)c1C	4.7*	0	12	13	3	nt
O=C(NC1CCCC1)C(c1cccnc1)N(C(=O)c1csnn1)c1ccccc1 (stereo not drawn)	-2	-2	-12	4	43	7
O=C(O)c1cccc(Nc2cc(Cl)c3nonc3c2[N+](=O)[O-])c1	-5	1	6	31	-25	1
Cn1cc(/C=C2\SC(=O)NC2=S)c2ccccc21	5.3*	4	-63	27	nt	9
O=c1cc2c(n[nH]1)-c1ccccc1CC2	-2	-1	-11	2	70	4
N#Cc1c(SCc2nc3ccccc3[nH]2)nc2c(c1C(F)(F)F)CCC2	-3	-4	nt	nt	nt	nt
Cc1cc(C)n(-c2cc(-c3ccccc3)nc(C)n2)n1	-2	0	-33	17	336*	7
Cc1ccc(S(=O)(=O)N2CCCCC2)cc1NC(=O)CSc1ccc2c(c1)OCCO2	7.1*	0	7	-2	-16	27
COc1ccc(C(C[N+](=O)[O-])c2c(C)[nH]n(-c3ccccc3)c2=O)cc1 (stereo not drawn)	-2	6	-21	20	155	45*
CCCCNS(=O)(=O)c1cccc(S(=O)(=O)N2CCCC2)c1	-2	-1	2	-2	303*	-3
COc1ccc(-n2c(SCC(=O)NC3CC3)nc3ccccc3c2=O)cc1OC	nt	nt	nt	21	2	nt
Cc1cccn2c(=O)c3cc(C(=O)NCc4ccco4)c(=N)n(C4CCCC4)c3nc12	-4	8.2*	21	10	-11	7
COc1ccc(C(=O)NCC(=O)OCC(=O)c2ccc3c(c2)OCCO3)cc1	-3	-2	-12	10	18	36*
COc1ccc(C(=O)CCNc2ccc(C)c(Cl)c2)cc1	-2	-4	0	14	68	41
O=C(O)CCNc1cc(N2CCN(C(=O)c3ccco3)CC2)c2noc3c2c1C(=O)c1ccccc1-3	7.0*	0	-8	22	-22	5
Cc1cccc2sc(N(CCN(C)C)C(=O)/C=C/c3cccs3)nc12	-1	-2	-7	39	-2	54*
Cc1ccccc1C(=O)Nc1ccnn1C1CCN(C(C)Cc2ccccc2F)CC1 (stereo not drawn)	-1	-1	15	13	-2	10
O=C(CCCn1cncn1)N1CCCC(N2CCN(c3ccccc3F)CC2)C1 (stereo not drawn)	0	0	8	7	24	14
O=C(CCCOc1ccccc1)N1CCCCC1	-3	-4	6	16	5	33*
Cc1ccc(S(=O)(=O)N2CCCCC2)cc1C(=O)NCCN1CCOCC1	nt	nt	nt	-10	-20	nt
Cc1ccc(OCCC(=O)N2CCN(c3ccc(O)cc3)CC2)cc1	-4	2	-7	24	74	38*
OCCCc1nc2n(n1)C(c1ccccc1)C=C(c1ccc(F)cc1)N2 (stereo not drawn)	-5	0	-3	2	-15	6
CC(=O)N1N=C(c2ccc(C)cc2)CC1c1ccco1 (stereo not drawn)	-1	4	-12	4	-8	1
Cc1c(Cl)cccc1NC(=O)COC(=O)Cn1cnc2c1c(=O)n(C)c(=O)n2C	nt	nt	nt	3	-9	nt
CC1=CC(=O)c2ccccc2C1=O	-4	-1	24	-13	-1	2
C=CCn1c(SCC(=O)NCCCC)nc2scc(-c3ccco3)c2c1=O	7.9*	2	-4	0	-7	-23
Cc1cnn(-c2nc(-c3cccs3)cc(C(F)(F)F)n2)c1	-1	8.1*	-23	36	14	13
